# Reference: ChEMBL document CHEMBL4340565, “First-generation structure-activity relationship studies of 2,3,4,9-tetrahydro-1H-carbazol-1-amines as CpxA phosphatase inhibitors” (Bioorg Med Chem Lett, 2019)
# The source made the active and inactive calls. No cut-off for these calls is given here.
# Experiments:
# [1] = Inhibition of CpxA in Escherichia coli harboring lacZ reporter gene assessed as activation of CpxR incubated for 5 hrs by beta-galactosidase assay
# Procedure, shortened: (§1)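 Read-out is a CpxR-responsive lacZ reporter in a modified E. coli strain, measured as beta-galactosidase activity. Where potency is given it is an EC50. Values are mean ± SEM of at least three separate experiments, each run in triplicate. Compounds showing cytotoxicity or general stress-response activation were not scored.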
# [2] = test system: Escherichia coli; assay: Inhibition of CpxA in Escherichia coli harboring lacZ reporter gene assessed as activation of CpxR up to 80 uM incubated for 5 hrs by beta-galactosidase assay; procedure, shortened: as §1
# [3] = Drug uptake in Escherichia coli BW25113 harboring tolC deletion mutant at 16 to 128 ug/ml incubated for 1 to 40 mins by UHPLC-Q/TOF analysis; type: ADME
# Procedure, shortened: (§2)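 Isogenic E. coli strains: wild-type efflux or TolC-deficient (efflux-deficient), each with or without an arabinose-induced large outer-membrane pore (hyperporinated). Cells were incubated with increasing compound concentrations. Intracellular accumulation was measured by mass spectrometry after 1 and 40 min.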
# [4] = Drug uptake in Escherichia coli BW25113 at 16 to 128 ug/ml incubated for 1 to 40 mins by UHPLC-Q/TOF analysis; type: ADME; procedure, shortened: as §2
# [5] = Drug uptake in Escherichia coli BW25113 attTn7::mini-Tn7T-Kmrr-araC-ParaBAD-fhuAdeltaCdelta4L at 16 to 128 ug/ml incubated for 1 to 40 mins by UHPLC-Q/TOF analysis; type: ADME; procedure, shortened: as §2
# [6] = Drug uptake in Escherichia coli BW25113 deltatolCygiBCattTn7::mini-Tn7T-Kmr-araC-ParaBAD-fhuAdeltaCdelta4L at 16 to 128 ug/ml incubated for 1 to 40 mins by UHPLC-Q/TOF analysis; type: ADME; procedure, shortened: as §2
# [7] = test system: Escherichia coli; assay: Inhibition of CpxA phosphatase activity in Escherichia coli assessed as increase in the ratio of CpxR-P to CpxR at 10 uM incubated for 5 hrs by densitometric method
# Procedure, shortened: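 Wild-type and ΔcpxA E. coli were grown in medium with 0.4% glucose, with 0 or 10 μM compound. CpxR phosphorylation was resolved by Phos-Tag gel and Western blot. His6CpxR incubated with 0 or 20 mM acetyl phosphate served as a marker. The CpxR-P:CpxR ratio was quantified by densitometry, as average and standard deviation of 5 independent experiments.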
SMILES,EC50 ([1]; read-out: EC50),other results
N[C@H]1CCCc2c1[nH]c1ccc(F)cc21,> 100 µM,
C[C@@H](N)C(=O)Nc1ccc(F)c(F)c1,,inhibition [2]: inactive
N[C@@H]1CCCc2c1[nH]c1cc(F)c(F)cc21,1.1 µM,
NC1CCCc2c1[nH]c1ccc(C(=O)O)cc21 (racemic),> 100 µM,
Fc1ccc2[nH]c3c(c2c1)CCCC3,,Drug uptake [3]: Not Active; Drug uptake [4]: Active
NC1CCCc2c1[nH]c1ccc(Cl)cc21 (racemic),10.9 µM,
NC1CCCc2c1[nH]c1ccc(Br)cc21 (racemic),,EC50 [1]: Nd(Toxic)
CC(C)[C@@H](N)C(=O)Nc1ccc(F)c(F)c1,,inhibition [2]: inactive
CC(C)[C@@H](N)C(=O)Nc1ccc(F)cc1,,inhibition [2]: inactive
Cc1ccc2[nH]c3c(c2c1)CCCC3N (racemic),34.1 µM,
NC1CCCc2c1[nH]c1cc(F)c(F)cc21 (racemic),2.7 µM,
N[C@H](Cc1ccccc1)C(=O)Nc1ccc(F)cc1,,inhibition [2]: inactive
NC1CCCc2c1[nH]c1ccc(C(F)(F)F)cc21 (racemic),23.1 µM,
NC1CCCc2c1[nH]c1c(C(F)(F)F)cccc21 (racemic),> 100 µM,
NC1CCCc2c1[nH]c1ccc([N+](=O)[O-])cc21 (racemic),24.8 µM,inhibition [7]: Active
NCc1cc2cc(F)ccc2[nH]1,79.5 µM,
C[C@@H](N)C(=O)Nc1ccc(F)cc1,,inhibition [2]: inactive
NC1CCCc2c1[nH]c1cc(C(F)(F)F)ccc21 (racemic),,EC50 [1]: Nd(Toxic)
OC1CCCc2c1[nH]c1ccccc21 (stereo not given),> 100 µM,
NC1CCCc2c1[nH]c1ccc(S(N)(=O)=O)cc21 (racemic),> 100 µM,
CCC(C)[C@@H](N)C(=O)Nc1ccc(F)cc1 (stereo not given in full),,inhibition [2]: inactive
COc1ccc2[nH]c3c(c2c1)CCCC3N (racemic),> 100 µM,

# More lines, main results first:
EC50 ([1]; read-out: EC50),SMILES,other results
56.8 µM,NC1CCCc2c1[nH]c1c(F)cccc21 (racemic),
11.9 µM,NC1CCCc2c1[nH]c1cc(F)ccc21 (racemic),
65.9 µM,NC1CCCc2c1[nH]c1cccc(F)c21 (racemic),
30.2 µM,NC1CCCc2c1[nH]c1ccccc21 (racemic),
> 100 µM,NC1CCCc2c1[nH]c1cccc(C(F)(F)F)c21 (racemic),
> 100 µM,COC(=O)c1ccc2[nH]c3c(c2c1)CCCC3N (racemic),
7.7 µM,NC1CCCc2c1[nH]c1ccc(F)cc21 (racemic),Drug uptake [3]: Active; Drug uptake [5]: Active; Drug uptake [6]: Active; Drug uptake [4]: Active
> 160 µM,O=[N+]([O-])c1ccc2[nH]c3c(c2c1)CCCC3,
44.2 µM,CC(N)c1cc2cc(Br)ccc2[nH]1 (stereo not given),
3.5 µM,N[C@@H]1CCCc2c1[nH]c1ccc(F)cc21,inhibition [7]: Active
> 100 µM,N#Cc1ccc2[nH]c3c(c2c1)CCCC3N (racemic),
